For the experiment, the system named is MCF7. Nature of the experiment: Cytotoxicity against human MCF7 cells after 48 hrs by SRB assay. In kind it is functional, cell-based. The settings on record: MCF7, 48 h. A digest of the protocol: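 Cells seeded at 10⁴/well and left 24 h to attach. Compounds dissolved in DMSO, diluted in saline and added to the monolayer in triplicate wells per dose, then incubated 48 h at 37 °C in 5% CO₂. Cells were fixed and stained 30 min with 0.4% SRB in 1% acetic acid, washed four times with 1% acetic acid, and the dye recovered in Tris–EDTA. Absorbance was read, and surviving fraction plotted against concentration.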
(The SRB assay estimates cell density from bound dye.)

Drawing on ChEMBL document CHEMBL1154096, “Design, synthesis and anticancer evaluation of novel tetrahydroquinoline derivatives containing sulfonamide moiety” (Eur J Med Chem, 2009), this text covers IC50 for 14 compounds.

In brackets after ≈: the same amount, converted by molar mass.

Regarding `Cc1c2c(nc3[nH]c(=S)n(-c4ccc(S(N)(=O)=O)cc4)c(=N)c13)CCCC2`, inhibition was half-maximal at 0.95 µg/mL (≈ 2.37 µM) (IC50).
Next, `Cc1c2c(nc3[nH]c(=S)n(-c4ccc(S(=O)(=O)Nc5ncccn5)cc4)c(=N)c13)CC(C)(C)CC2=O`: 9.19 µg/mL (≈ 17.6 µM); `Cc1c2c(nc3[nH]c(=S)n(-c4ccc(S(=O)(=O)NC(=N)N)cc4)c(=N)c13)CCCC2`: 1.28 µg/mL (≈ 2.89 µM).
With `Cc1c2c(nc3ncn(-c4ccc(S(N)(=O)=O)cc4)c(=N)c13)CC(C)(C)CC2=O`, the IC50 was determined as 1.5 µg/mL (≈ 3.65 µM).
`Cc1cc(NS(=O)(=O)c2ccc(-n3c(=S)[nH]c4nc5c(c(C)c4c3=N)CCCC5)cc2)no1` returned an IC50 of 2.62 µg/mL (≈ 5.43 µM).
Turning to `Cc1c(C#N)c(/N=C/Nc2ccc(S(N)(=O)=O)cc2)nc2c1CCCC2`, the IC50 was > 10 µg/mL.
Regarding `Cc1c2c(nc3[nH]c(=S)n(-c4ccc(S(=O)(=O)Nc5ncccn5)cc4)c(=N)c13)CCCC2`, the IC50 was determined as 1.48 µg/mL (≈ 3.09 µM).
`Cc1cc(NS(=O)(=O)c2ccc(N/C=N/c3nc4c(c(C)c3C#N)CCCC4)cc2)no1` gave an IC50 of 1.95 µg/mL (≈ 4.33 µM).
Next, `Cc1c2c(nc3[nH]c(=S)n(-c4ccc(S(N)(=O)=O)cc4)c(=N)c13)CC(C)(C)CC2=O`: 4 µg/mL (≈ 9.02 µM).
The compound `Cc1c2c(nc3[nH]c(=S)n(-c4ccc(S(=O)(=O)NC(=N)N)cc4)c(=N)c13)CC(C)(C)CC2=O` had an IC50 of 5.17 µg/mL (≈ 10.6 µM).
In the case of `Cc1cc(NS(=O)(=O)c2ccc(N/C=N/c3nc4c(c(C)c3C#N)C(=O)CC(C)(C)C4)cc2)no1`, half-maximal inhibition (IC50) was put at 1.9 µg/mL (≈ 3.86 µM).
In the case of `Cc1cc(NS(=O)(=O)c2ccc(-n3c(=S)[nH]c4nc5c(c(C)c4c3=N)C(=O)CC(C)(C)C5)cc2)no1`, the IC50 is > 10 µg/mL.
In turn, `Cc1cc(NS(=O)(=O)c2ccc(-n3cnc4nc5c(c(C)c4c3=N)C(=O)CC(C)(C)C5)cc2)no1` came in with an IC50 of 2.6 µg/mL (≈ 5.28 µM).
In turn, `Cc1c(C#N)c(/N=C/Nc2ccc(S(N)(=O)=O)cc2)nc2c1C(=O)CC(C)(C)C2` displayed an IC50 of 2.62 µg/mL (≈ 6.37 µM).

By IC50 is commonly meant the concentration that inhibits the measured activity by half. A higher IC50 goes with a need for much substance.
